Assays:
[1] = Ratio of relative Vmax to that of Km values.; format: ADME
[2] = Relative maximal velocity (Vmax) as folylpolyglutamate synthetase substrate of the compound.; format: ADME
[3] = tested on: L1210; test: Compound was tested for inhibition of L1210 cell growth.; format: functional, cell-based; conditions: Mus musculus
How it was run: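 Exponentially growing L1210 mouse leukemia cells seeded at (2.0–2.5) × 10^4/mL in RPMI-1640 with 10% dialyzed fetal bovine serum. Compound added in phosphate-buffered saline. Incubated 72 h at 37 °C, 5% CO2, humidified. Cells counted with a Coulter counter. IC50 taken from 1 or 2 experiments.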

Row | Ratio [1] | Relative Vmax [2] | IC50 [3] [µM] | SMILES
1 | 0.7 | 1.06 | 217 | N#Cc1nc(CNc2ccc(C(=O)NC(CCC(=O)O)C(=O)O)cc2)cnc1N (stereo not given)
2 | 1.52 | 0.99 | 5.5 | NC(=O)c1nc(CNc2ccc(C(=O)NC(CCC(=O)O)C(=O)O)cc2)cnc1N (stereo not given)
3 | 2.6 | 1.84 | 85 | NC(=O)c1nc(CN(C=O)c2ccc(C(=O)NC(CCC(=O)O)C(=O)O)cc2)cnc1N (stereo not given)
4 | 1 | 1 |  | Nc1nc2ncc(CNc3ccc(C(=O)N[C@@H](CCC(=O)O)C(=O)O)cc3)nc2c(=O)[nH]1 [FOLIC ACID]
5 | 0.9 | 0.99 |  | CN(Cc1cnc2nc(N)nc(N)c2n1)c1ccc(C(=O)N[C@@H](CCC(=O)O)C(=O)O)cc1 [METHOTREXATE]

Row | SMILES | Ratio [1] | Relative Vmax [2] | IC50 [3] [µM]
6 | Nc1nc(N)c2nc(CNc3ccc(C(=O)N[C@@H](CCC(=O)O)C(=O)O)cc3)cnc2n1 [AMINOPTERIN] | 10.1 | 1.59 | 

— ChEMBL document CHEMBL1125814, “Folic acid analogues lacking the 2-carbon are substrates for folylpolyglutamate synthetase and inhibit cell growth” (J Med Chem, 1991)
